High-throughput results deposited in PubChem by Broad Institute.
Most compounds without a hit are left out; they make up all but 0.58% or so of the library.
Cneo AK release = Cryptococcus neoformans lysis via adenylate kinase release; C. neoformans lysis, adenylate kinase release luminescence, 4 h; normalised: neutral wells 0, clomiphene wells 100; lysis activity, % at 15 µM; 0.2% of 360,000 active;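 active means mean lysis activity across replicates of at least 80%, whatever share of replicates individually reach that level; inactive means mean lysis activity below 80%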
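Material – Cryptococcus neoformans yeast cells · Quantity – 5 × 10^6 yeast cells/mL · Buffer or medium – YPD medium · Compound – single dose · Timing – 4 h static compound exposure, 37 °C, read 1 h post-reagent · Signal – adenylate kinase release luminescence · Read-out basis – lysis from increased AK signal · Benchmarks – Clomiphene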
PDI turbidity = inhibitors of human protein disulfide isomerase. P07237. AID 588391. PDI insulin aggregation turbidity, A650, 90 min. inhibition, % at 10 µM. 0.052% of 350,000 active;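 active means mean inhibition across replicates of 30% or more, whatever share of single replicates reach that level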
Target sequence (P07237 whole entry, looked up): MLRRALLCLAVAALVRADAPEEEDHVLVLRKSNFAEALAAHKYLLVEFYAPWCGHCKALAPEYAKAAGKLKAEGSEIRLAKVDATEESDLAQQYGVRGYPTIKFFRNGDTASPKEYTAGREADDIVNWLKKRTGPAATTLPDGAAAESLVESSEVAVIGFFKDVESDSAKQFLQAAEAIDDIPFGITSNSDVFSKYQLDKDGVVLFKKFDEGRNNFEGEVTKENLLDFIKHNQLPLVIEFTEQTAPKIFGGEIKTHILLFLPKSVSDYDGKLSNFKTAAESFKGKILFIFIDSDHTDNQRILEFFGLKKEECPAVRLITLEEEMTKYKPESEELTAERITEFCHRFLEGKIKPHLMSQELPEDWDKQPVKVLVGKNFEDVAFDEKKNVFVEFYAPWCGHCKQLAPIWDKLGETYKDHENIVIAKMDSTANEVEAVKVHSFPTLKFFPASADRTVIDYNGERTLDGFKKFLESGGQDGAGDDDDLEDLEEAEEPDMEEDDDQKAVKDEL
PvdQ inh = P. aeruginosa PvdQ acylase inhibition; purified PvdQ acylase, fluorescence plate reader; inhibition, % at 10 µM; 0.063% of 340,000 active; in the data active means inhibition above about 30%, passing the limit was not always enough
PglD DTNB = blocks C. jejuni PglD acetyltransferase activity; purified PglD enzyme, DTNB colorimetric CoA detection; inhibition, % at 12.5 µM; 0.098% of 360,000 active; AID 602405; in the data active means inhibition above about 16%, passing the limit was not always enough
ERp5 inh = inhibitors of human ERp5. Q15084. ERp5 insulin aggregation, absorbance 650 nm, 90 min. inhibition, % at 9.99 µM. 0.05% of 350,000 active;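 active means mean replicate inhibition above about 25%, with every replicate also reaching it, limit read from the data, passing the limit was not always enough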
miR122 inh = miR-122 inhibition in Huh7 cells | Huh7 miR-122 Renilla luciferase sensor, 48 h; neutral wells = 0, positive control = 100 | activation (reporter increase), % at 12.5 µM | 0.3% of 340,000 active;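 active means mean replicate activation score at least 90 and every replicate individually at or above 90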;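 further: higher luciferase means less miR-122 activity so hits act as miR-122 inhibitors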
Large screens that a line does not name were inactive.

O=C1C=C(c2ccccc2)OC(c2ccccc2)O1 (configuration not stated)	PvdQ inh 47
O=C(NCC1CCCCC1)c1cc(Br)ccc1Cl	PvdQ inh 33.9
O=C(CN1C(=O)NC2(CCCCCC2)C1=O)Nc1ccccc1[N+](=O)[O-]	miR122 inh 158.7 (no result: Cneo AK release, PglD DTNB)
C[C@@H]1CN([C@H](C)CO)C(=O)c2cc(NC(=O)c3ccncc3)ccc2O[C@H]1CN(C)S(C)(=O)=O	none (no result: PDI turbidity, PvdQ inh)
CCS(=O)(=O)NCC[C@H]1CC[C@H](NS(=O)(=O)c2cccc(F)c2)[C@@H](CO)O1	none (no result: PDI turbidity, PvdQ inh, miR122 inh)
CN1C(=O)c2cc(NC(=O)C3CCCCC3)ccc2OC[C@@H]2O[C@H](CC(=O)NCC3CCCCC3)CC[C@@H]21	none (no result: Cneo AK release, PDI turbidity, PvdQ inh, PglD DTNB, miR122 inh)
Cc1ccc(O)c(C2=NNC(c3ccc(Cl)cc3)C2)c1 (configuration not stated)	none
c1ccc(-c2nnc(-c3ccco3)o2)cc1	none (no result: ERp5 inh)
C[C@H]1CN([C@@H](C)CO)C(=O)Cc2cc(NC(=O)Nc3ccc4c(c3)OCO4)ccc2O[C@H]1CN(C)S(=O)(=O)c1cn(C)cn1	none (no result: PDI turbidity, PvdQ inh, ERp5 inh)
O=C(N/N=C/c1ccc(Cl)s1)C(O)c1ccccc1 (configuration not stated)	miR122 inh 123
O=C(C[C@@H]1C=C[C@@H](NC(=O)CN2CCOCC2)[C@H](CO)O1)NCCc1ccncc1	none (no result: Cneo AK release, PDI turbidity, PvdQ inh, PglD DTNB, miR122 inh)
CC(C)C(=O)Nc1ccc2c(c1)C(=O)N(C)[C@@H]1CC[C@H](CC(=O)NCc3ccc(F)cc3)O[C@@H]1CO2	none (no result: PDI turbidity, PvdQ inh)
CC(=O)C[C@H]1c2cc(C(F)(F)F)ccc2S(=O)(=O)N1c1ccccc1	miR122 inh 99
COc1ccc(NS(=O)(=O)c2cc(NC(=O)c3ccco3)ccc2N2CCCCC2)cc1	miR122 inh 209 (no result: Cneo AK release, PglD DTNB, ERp5 inh)
O=C(C[C@@H]1CC[C@@H]2[C@H](COC[C@H](O)CN2CCc2ccccc2)O1)NCCCN1CCOCC1	none (no result: PDI turbidity, PvdQ inh)
O=C1CC(c2ccc(O)cc2)Oc2cc(O)cc(O)c21 (configuration not stated)	none
COc1ccc(S(=O)(=O)N(C)C[C@@H]2Oc3c(NC(=O)Nc4ccc(C(F)(F)F)cc4)cccc3C(=O)N([C@@H](C)CO)C[C@@H]2C)cc1	none (no result: PDI turbidity, PvdQ inh)
Cc1cc(C(=O)Nc2ccc3c(c2)C(=O)N(C)[C@@H]2CC[C@@H](CC(=O)N[C@@H](C)c4ccccc4)O[C@@H]2CO3)no1	Cneo AK release 83.3 (no result: PDI turbidity, PvdQ inh)
COc1ccccc1-c1cn(CC[C@H]2CC[C@@H](NC(=O)NC(C)C)[C@H](CO)O2)nn1	none (no result: PDI turbidity, PvdQ inh, miR122 inh)
O=C(C[C@@H]1CC[C@H]2NC[C@@H](O)COC[C@@H]2O1)NCCc1ccccc1	none (no result: PDI turbidity, PvdQ inh)
CO[C@@H]1CN(C)C(=O)c2cc(NS(=O)(=O)c3ccccc3C)ccc2OC[C@H](C)N(C)C[C@@H]1C	none (no result: PDI turbidity, PvdQ inh)
C[C@@H]1CN([C@H](C)CO)C(=O)c2cc(NS(=O)(=O)c3ccc(Cl)cc3)ccc2O[C@H]1CN(C)S(=O)(=O)c1ccc(F)cc1	Cneo AK release 100.5 (no result: PDI turbidity, PvdQ inh)
COc1ccc(-c2nn(-c3ccccc3)cc2C(=O)Nc2cccc(S(=O)(=O)NC3=NCCC3)c2)cc1	none
N#CC(c1ccccc1)c1cccc(Cl)n1 (configuration not stated)	PvdQ inh 102.9 (no result: Cneo AK release, PglD DTNB)
CCCC(=O)Nc1ccc2c(c1)C(=O)N(C)C[C@@H](OC)[C@H](C)CN(Cc1ccccn1)[C@H](C)CO2	none (no result: PDI turbidity, PvdQ inh, miR122 inh)
O=C(C[C@@H]1C[C@H]2c3cc(NS(=O)(=O)c4ccccc4)ccc3O[C@H]2[C@H](CO)O1)NC1CCCCC1	ERp5 inh 35.0 (no result: PDI turbidity, PvdQ inh)
CCNC(=O)Nc1ccc2c(c1)C(=O)N(C)[C@H]1CC[C@@H](CC(=O)NCC3CCCCC3)O[C@H]1CO2	none (no result: PDI turbidity, PvdQ inh)
COc1ccccc1N(CC(=O)Nc1cccc(C(F)(F)F)c1)S(C)(=O)=O	none
CN1[C@H](C(=O)Nc2ccccc2)[C@@H](CO)[C@@H]2Cn3c(ccc(-c4ccc(F)cc4)c3=O)[C@@H]21	none (no result: PDI turbidity, PvdQ inh, miR122 inh)
C[C@H]1CN([C@@H](C)CO)C(=O)c2cc(-c3cccc(C#N)c3)cnc2O[C@H]1CN(C)Cc1cncnc1	none (no result: Cneo AK release, PDI turbidity, PvdQ inh)
